Experimental findings from ChEMBL document CHEMBL4371092, “3,4- seco-Norclerodane Diterpenoids from the Roots of Polyalthia laui” (J Nat Prod, 2019) are described below.

Molecules are shown by their SMILES. Where only a bound is given, the exact number is not on record here.

Series [1] is described as follows: Cytotoxicity against human C8166 cells after 72 hrs by MTT assay. The class given is cell-based. Summed up: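 C8166 cells were tested for cytotoxicity by MTT assay, with CC50 defined as the 50% cytotoxic concentration.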
On the technique in general: Tetrazolium dyes change colour on reduction, which living cells bring about.

The subject of the next series is MCF7. Description: Cytotoxicity against human MCF7 cells after 72 hrs by MTT assay. Type of series: cell-based. Particulars: MCF7, 72 h. Summed up: (§1)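 Human tumour lines MCF7 (breast), HeLa (cervical carcinoma) and A549 (lung adenocarcinoma) were tested by MTT assay for cytotoxicity, with doxorubicin as the positive control.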
A short description of series [2]: Therapeutic index, ratio of CC50 for human C8166 cells to EC50 for HIV1 3B infected in human MT4 cells. Type of series: toxicity, cell-based. To be noted: read-out: Ratio CC50/EC50. In a few lines:
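TI was computed as CC50/EC50. CC50 came from an MTT cytotoxicity assay on C8166 cells, and EC50 from inhibition of HIV-1 cytopathic effect, with AZT as the positive control.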

Series [3] relates to Human immunodeficiency virus 1. The experiment in a line: Antiviral activity against HIV1 3B infected in human MT4 cells assessed as reduction in virus-induced cytopathic effect by measuring number of syncytia after 3 days by inverted microscopic method. The class given is functional, organism-based. Particulars: Human immunodeficiency virus 1, 3B, MT4, 72 h. In a few lines: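 Anti-HIV-1 activity was scored as inhibition of viral cytopathic effect, and EC50 was taken as the 50% effective concentration. AZT (3′-azido-3′-deoxythymidine) was run as the positive control.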

The next series deals with HeLa. The experiment in a line: Cytotoxicity against human HeLa cells after 72 hrs by MTT assay. The class given is cell-based. In a few lines: as §1
The test system of a further series is A549. The experiment in a line: Cytotoxicity against human A549 cells after 72 hrs by MTT assay. The class given is cell-based. To be noted: A549, 72 h. Summed up:
as §1

In the case of `CO[C@@H]1OC(=O)C=C1CC[C@@]1(C)[C@H](C)CC[C@@]2(C)C(C)=C(C=O)C[C@H]12`, the CC50 (usually the concentration at which the toxic effect on the cells reaches its halfway point) at 72 h in series [1] is greater than 200 µM. Moreover, the IC50 in the series on MCF7, with HeLa and in the series on A549 was greater than 10 µM throughout. Further, the selectivity ratio in series [2] is greater than 11.9. For the same compound, the EC50 (as a rule, the concentration needed to bring the measured effect to its halfway point) in series [3] was found to be 16.8 µM.

Turning to `C[C@@H]1CC[C@@]2(C)C(C(=O)O)=CCC[C@@H]2[C@@]1(C)CC/C(=C\C(=O)O)C(=O)O`, the half-maximal cytotoxic concentration (CC50) at 72 h in series [1] was greater than 200 µM. For the same compound, the IC50 in the series on MCF7, in the series on HeLa and with A549 was greater than 10 µM in each case. Further, the selectivity ratio in series [2] was greater than 16.4. The EC50 in series [3] is 19.8 µM.

With `CC1=C(C(=O)O)C[C@@H]2[C@@](C)(CC/C(=C/C(=O)O)CO)[C@H](C)CC[C@@]12C`, in series [1], the CC50 at 72 h is greater than 200 µM. The IC50 in the series with MCF7, with HeLa and with A549 was greater than 10 µM each time. The selectivity ratio in series [2] is greater than 8.5. The EC50 in series [3] is 23.1 µM.

In series [1], `Cc1cn([C@H]2C[C@H](N=[N+]=[N-])[C@@H](CO)O2)c(=O)[nH]c1=O` [ZIDOVUDINE] had a CC50 at 72 h of 5230 µM. Further, the selectivity ratio in series [2] was determined as 338000. Moreover, in series [3], the EC50 was 0.02 µM.

In series [1], `CC(=O)[C@]1(C)CC[C@@H](C)[C@](C)(CC/C(C)=C/C(=O)O)[C@H]1CC(=O)O` displayed a CC50 at 72 h greater than 200 µM. Besides, the IC50 with MCF7, with HeLa and in the series on A549 was greater than 10 µM throughout. Besides, the selectivity ratio in series [2] was greater than 16.4. In addition, the EC50 in series [3] was found to be 12.2 µM.

For `C/C(=C\C(=O)O)CC[C@@]1(C)[C@H](C)CC[C@]2(C)[C@@H]1CC[C@@H](O)[C@]2(C)O`, the CC50 at 72 h in series [1] is greater than 200 µM. For the same compound, the IC50 in the series on MCF7, with HeLa and in the series with A549 was greater than 10 µM in each case. Also, the selectivity ratio in series [2] was greater than 7.3. In addition, the EC50 in series [3] is 27.4 µM.

For `CC1=CC(=O)C[C@@H]2[C@@](C)(CC/C(=C\C(=O)O)C(=O)O)[C@H](C)CC[C@@]12C`, the CC50 at 72 h in series [1] is greater than 200 µM. The IC50 in the series with MCF7, in the series with HeLa and in the series with A549 was greater than 10 µM throughout. Also, the selectivity ratio in series [2] was greater than 5.7. In series [3], the EC50 is 35.2 µM.
